Marks after values point to notes of the source that are not given here.
What was measured:
SKBR-3 cells [1] = assay: Cytotoxicity by MTT assay; type: cell-based; settings: Homo sapiens, SK-BR-3
Outline: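 SKBR-3 cells were grown in McCoy's 5A with 10% FBS, penicillin and streptomycin at 37°C under 5% CO2. Test compound was applied over a dose range in a time-dependent MTT assay. Growth inhibition was expressed as a percentage relative to controls, and IC50 was derived from the dose response.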

SKBR-3 cells [2] = assay: Apoptosis study by annexin V FITC; type: cell-based, human; settings: SKBR3 cells, 24 hrs, at respective IC50
Outline: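 SKBR-3 cells seeded at 1×10^5 cells per well in McCoy's medium at 37°C and exposed to test compound for 24 hrs. Cells were then trypsinized, pelleted at 3000 rpm for 3 mins and PBS-washed. They were stained with FITC-annexin V plus propidium iodide, and the apoptotic fraction was quantified by flow cytometry.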

SKBR-3 cells [3] = assay: Cell cycle distribution analysis; type: cell-based, human; settings: 24 hrs, at respective IC50
Outline: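 After 24 hrs of exposure to test compound (SKBR-3 seeded at 1×10^5 cells per well), cells were collected and washed thrice in sterile PBS pH 7.4. They were fixed in chilled 70% ethanol and stained with propidium iodide (20 µg/mL) for 30 mins. DNA content was acquired over 15,000 events per sample, and phase distribution was compared with untreated control.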

MCF-7 cells = assay: Cell cycle distribution analysis; type: cell-based, human; settings: 24 hrs, at respective IC50
Pharmacokinetic study = type: in vivo, BALB/c mice
Cardiac toxicity study = type: in vivo, female BALB/c mice; settings: BALB/c mice
Outline: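 Female BALB/c mice (~25 g, n=3 per group) received three consecutive IV injections totalling […] DOX, given as free drug or drug-equivalent nanoparticles. Controls were untreated/saline and blank nanoparticles. Weight was recorded every 48 hrs, and […] was taken under light anaesthesia 14 days after the last dose. Hearts were then excised and weighed, and SOD was kit-assayed in heart homogenate (ice-cold PBS, 10 mL/g).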

SKBR-3 tumor = assay: In vivo therapeutic study on tumor-bearing xenograft mice; design: species or system athymic nude mice; settings: for average tumor volume: three IV doses of DOX 3 mg/kg on alternate days
Outline: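 Athymic nude mice (CAnN.Cg-Foxn, 6 weeks, ~20 g) were inoculated subcutaneously in the left rear flank with 1×10^7 SKBR-3 cells in 200 μL medium. At 100–150 mm3, groups of three received IV saline or test compound, three doses of DOX 3 mg/kg equivalent on alternate days. Tumours were caliper-measured, body weight was monitored, and excised tumours were weighed after sacrifice (mean ± SD, n=3).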

[4] = BALB/c, mouse, plasma, iv, 10 mg/kg
[5] = plasma DOX, IV bolus, 10 mg/kg DOX or equivalent, BALB/c mice

AUC(0-inf) (Pharmacokinetic study; [4]): 2930 ± 205 ng·h/mL | AUC(0-t) (Pharmacokinetic study; [4]): 2880 ± 199 ng·h/mL | Cmax (Pharmacokinetic study; [4]): 911 ± 50.5 ng/mL | MRT inf (Pharmacokinetic study; [4]): 18.2 ± 0.86 h | MRT last (Pharmacokinetic study; [4]): 16.2 ± 0.99 h | Tmax (Pharmacokinetic study; [4]): 15 ± 1.26 min | Vd (Pharmacokinetic study; [4]): 61.9 ± 4.8 L/kg | clearance (Pharmacokinetic study; [4]): 56.7 mL/min/kg | half-life (Pharmacokinetic study; [4]): 1070 ± 126 min | AUMCinf (Pharmacokinetic study; [5]): 53,296.5±2600 hrs.hrs.ng/mL | AUMClast (Pharmacokinetic study; [5]): 46,707.8±2202.6 hrs.hrs.ng/mL
SMILES: COc1cccc2c1C(=O)c1c(O)c3c(c(O)c1C2=O)C[C@@](O)(C(=O)CO)C[C@@H]3O[C@H]1C[C@H](N)[C@H](O)[C@H](C)O1 [DOX, (7S, 9S)-7-[(2R, 4S, 5S, 6S)-4-amino-5-hydroxy-6-methyloxan-2-yl]oxy-6,9,11-trihydroxy-9-(2-hydroxyacetyl)-4-methoxy-8,10-dihydro-7H-tetracene-5,12-dione]
IC50 (SKBR-3 cells [1]): 14.1 µM | extent of apoptosis (SKBR-3 cells [2]): 19.6% | cell-arrest in S-phase (SKBR-3 cells [3]): 22% | cell-arrest in S-phase (MCF-7 cells): 8% | Heart weight (Cardiac toxicity study; 2 weeks after final dosing): 0.1420 ± 0.025 g | LV fractional shortening (Cardiac toxicity study; 14 days after last dose): significant decrease | histopathology of heart sections (Cardiac toxicity study; hematoxylin and eosin staining): Remarkable changes in degradation in cardiac muscle with vacuolization and edema of the cells | % SOD (Cardiac toxicity study; heart homogenate, 2 weeks after final dosing): 34.02±4.5^a,b % | Average tumor weights of the excised tumors (SKBR-3 tumor; at the terminal experiment, SKBR-3 tumor, three IV doses of DOX 3 mg/kg): 0.424 ± 0.06 g | average tumor volume (SKBR-3 tumor; day 15, SKBR-3 tumor): 500 mm^3 | average tumor volume (SKBR-3 tumor; day 25, SKBR-3 tumor): 1790 mm^3

Reference: publication PMC6790403 (International Journal of Nanomedicine, 2019)
